Source: ChEMBL document CHEMBL1145092, “Soft antimicrobial agents: synthesis and activity of labile environmentally friendly long chain quaternary ammonium compounds” (J Med Chem, 2003)

Experiments:
[1] = Half life (t1/2) was determined; type: ADME
How it was run: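 Hydrolytic stability: compound from a 0.1 mg/mL ethanol stock was spiked into 10 mM phosphate buffer, pH 6, and held at 60 °C (±0.2 °C). Periodic HPLC or LC-MS/MS analysis was run, and k_obs came from linear regression of peak integration (n = 3). Selected compounds were also tested in diluted (1:4) agar at 37 °C.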

[2] = tested on: Escherichia coli; assay: Minimum concentration required to inhibit Escherichia coli ATCC 25922; type: functional
How it was run: (§1)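 Broth doubling-dilution MIC in Mueller Hinton broth against ATCC quality-control strains, incubated 24 h at 37 °C in ambient air. Poorly water-soluble compounds were dissolved in minimal DMSO. Values are in µg/mL.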

[3] = tested on: Enterococcus faecalis; assay: Minimum concentration required to inhibit Enterococcus faecalis ATCC 29212; type: functional; how it was run: as §1
[4] = tested on: Pseudomonas aeruginosa; assay: Minimum concentration required to inhibit Pseudomonas aeruginosa ATCC 27853; type: functional; how it was run: as §1
[5] = tested on: Staphylococcus aureus; assay: Minimum concentration required to inhibit Staphylococcus aureus ATCC 25923; type: functional; how it was run: as §1
[6] = tested on: Staphylococcus aureus; assay: Tested for antibacterial activity against Staphylococcus aureus; type: functional
[7] = tested on: Human alphaherpesvirus 1; assay: Tested for antiviral activity against HSV-1 at a concentration of 100 ug/mL after 2 hr of treatment at 37 degrees C; type: functional, herpes simplex virus
How it was run: (§2)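 HSV-1 strain MacIntyre stock (10^6.5–10^7.5 TCID50/100 µL) was mixed 1:1 with twofold compound dilutions made in RPMI-1640 with 2% FBS from a 1 mg/mL HBSS stock; concentrations are final. Mixtures were held 2 h at 37 °C, then diluted 10-fold to stop. Residual titer was measured on Vero monolayers by 10-fold dilutions in quadruplicate wells, scoring CPE daily for 5 days at 37 °C and 5% CO2. Titers were calculated by Reed–Muench as log10 TCID50/0.1 mL, mean of three, against a virus-plus-medium control.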

[8] = tested on: Human alphaherpesvirus 1; assay: Tested for antiviral activity against HSV-1 at a concentration of 12.5 ug/mL after 2 hr of treatment at 37 degrees C; type: functional, herpes simplex virus; how it was run: as §2
[9] = tested on: Human alphaherpesvirus 1; assay: Tested for antiviral activity against HSV-1 at a concentration of 25 ug/mL after 2 hr of treatment at 37 degrees C; type: functional, herpes simplex virus; how it was run: as §2
[10] = tested on: Human alphaherpesvirus 1; assay: Tested for antiviral activity against HSV-1 at a concentration of 50 ug/mL after 2 hr of treatment at 37 degrees C; type: functional, herpes simplex virus; how it was run: as §2
[11] = tested on: Human alphaherpesvirus 1; assay: Tested for antiviral activity against HSV-1 at a concentration of 6.25 ug/mL after 2 hr of treatment at 37 degrees C; type: functional, herpes simplex virus; how it was run: as §2

SMILES	Log t1/2 [1]	MIC [2] [µg/mL]	MLC [2] [µg/mL]	MIC [3] [µg/mL]	MLC [3] [µg/mL]	MIC [4] [µg/mL]	MLC [4] [µg/mL]	MIC [5] [µg/mL]	MLC [5] [µg/mL]	Log 1/MIC [6]	Log TCID50 [7]	Log TCID50 [8]	Log TCID50 [9]	Log TCID50 [10]	Log TCID50 [11]
CCCCCCCCCCCCCCCCCCNC(=O)C[n+]1ccccc1	0.81	1000	>2000	< 0.25	8	1000	>2000	< 0.25	4	0.6					
CCCCCCCCCCCCCCCCCC(=O)OCC[n+]1ccccc1.[Br-]	0.9	500	500	8	8	250	250	1	2	0	1.3	6.1	2.9	1.63	6.9
CCCCCCCCCCCC(=O)OCC[N+](CCCC)(CCCC)CCCC	0.27	125	125	4	16	500	1000	2	8	-0.3	0.5	7	6.63	6	7
CCCCCCCC(=O)OCC[n+]1ccccc1.[Br-]	0.62	1000	1000	> 2000	>2000	> 2000	>2000	500	500	-2.69					
CCCCCCCCCCCCCCCCOC(=O)C[n+]1ccccc1	-0.9	6400	12800	> 12800	>12800	6400	6400	12800	12800	-4.1					
CCCCCCCCCCCCNC(=O)C[n+]1ccccc1	0.92	125	125	4	8	125	125	4	4	-0.6	1.5	6.57	5.4	1.5	
CCCCCCCCCCCCCCCC(=O)OCC[N+](CCCC)(CCCC)CCCC	0.12	125	250	4	8	250	1000	2	2	-0.3					
CCCCCCOC(=O)C[n+]1ccccc1	0.15	> 12800	>12800	> 12800	>12800	> 12800	>12800	> 12800	>12800	-4.1					
CCCCCCCC/C=C/CCCCCCCC(=O)OCC[n+]1ccccc1.[Br-]	1.17	62	125	4	62	250	250	8	16	-0.9					
CCCCCCCCCCCCCCCC(=O)OCC[N+](CC)(CC)CC.[Br-]		64	64	8	16	250	250	2	4		0.8	7	6.33	5.73	
CCCCCCCCCCCCCCCC(=O)NCC[n+]1ccccc1.[Cl-]		60		7.5		250		2			0.8	6.07	2.9	0.9	6.47
CCCCCCCCCCCC(=O)OCC[N+](CC)(CC)CC.[Br-]	0.52	16	125	32	32	250	250	16	16	-1.2					
CCCCCCCCCCCCCCCCCCOC(=O)C[n+]1ccccc1	-1.1	> 12800	>12800	> 12800	>12800	> 12800	>12800	> 12800	>12800	-4.1					
CCCCCCCCCCCC(=O)OCC[n+]1ccccc1.[Br-]	0.33	25	100	2	100	200	200	< 6.25	50	-0.9	1.63	6.8	6.73	6.73	7.03
CCCCCCCCCCCCCCCC(=O)OCCC[n+]1ccccc1	2.36	250	250	1	4	500	500	< 0.25	1	0.6					
CCCCCCCCCCCC(=O)OCCC[n+]1ccccc1	1.81	125	125	4	16	250	250	4	4	-0.6					
